Test results reported in ChEMBL document CHEMBL2177098, “Synthesis and evaluation of novel ¹⁸F labeled 2-pyridinylbenzoxazole and 2-pyridinylbenzothiazole derivatives as ligands for positron emission tomography (PET) imaging of β-amyloid plaques” (J Med Chem, 2012).

Key:
Brain = assay: Ratio of drug uptake in brain at 2 mins to drug uptake in brain at 60 mins in CD1 mouse at 10 uCi, iv; format: ADME, organism-based; details: in vivo
Outline: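 Normal male ICR mice (5 weeks, about 20 g) received the 18F-labelled tracer in saline, 370 KBq per 100 μL, by tail-vein injection. Five mice per time point were killed at 2, 10, 30 and 60 min. Organs were weighed and gamma-counted against diluted aliquots of the injected dose to give % dose/g. The ratio is brain uptake at 2 min over brain uptake at 60 min.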

[1] = Displacement of [125I]-IMPY from amyloid beta (1 to 42) fibrils after 2 hrs by gamma-counting analysis
Outline: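 Competition binding with aggregated Aβ1-42 fibrils and [125I]IMPY (60000−100000 cpm/100 μL) in 0.05% BSA (1 mL total); inhibitors 10⁻⁴−10^−8.5 M in ethanol. Incubated 37 °C for 2 h, then GF/B vacuum filtration with PBS (0.02 M, pH 7.4) washes and γ counting. Three repeats; IC50 converted to Ki by Cheng−Prusoff.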

Ratio (Brain): 3.9 | Ki [1]: 2.87 nM
Compound: CNc1ccc(/C=C/c2ccc(OCCOCCOCC[18F])nc2)cc1 [FLORBETAPIR F 18]
